Data: ChEMBL document CHEMBL1781961, “Synthesis and in vitro antibacterial activity of 7-(3-alkoxyimino-4-amino-4-methylpiperidin-1-yl) fluoroquinolone derivatives” (Eur J Med Chem, 2011)
Values after ≈ are worked out from the molar mass of the structure shown.

Columns and labels:
Escherichia coli [1] = assay: Antibacterial activity against 10^4 CFU Escherichia coli ATCC 25922 after 18 hrs by CLSI agar dilution method; format: functional; settings: ATCC 25922, 18 h
Enterococcus faecalis [2] = assay: Ratio of levofloxacin MIC to compound MIC for Enterococcus faecalis; format: functional
In short: (§1)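 MICs were measured by agar dilution on plates carrying serial twofold dilutions from […] down to 0.03. Plates were inoculated with 10⁴ cfu and incubated at 35 °C for 18 h. MIC was taken as the lowest concentration giving no visible growth. The ratio is the reference quinolone MIC divided by the test compound MIC for the same strain.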

Enterococcus faecium [3] = assay: Antibacterial activity against 10^4 CFU Enterococcus faecium 08-2 after 18 hrs by CLSI agar dilution method; format: functional; settings: 08-2, 18 h
Enterococcus faecalis [4] = assay: Ratio of gemifloxacin MIC to compound MIC for Enterococcus faecalis; format: functional; in short: as §1
Streptococcus pneumoniae [5] = assay: Antibacterial activity against 10^4 CFU Streptococcus pneumoniae 08-4 after 18 hrs by CLSI agar dilution method; format: functional; settings: 08-4, 18 h
Staphylococcus aureus [6] = assay: Antibacterial activity against 10^4 CFU methicillin-sensitive Staphylococcus aureus 08-1 after 18 hrs by CLSI agar dilution method; format: functional; settings: 08-1, 18 h
[7] = system: Staphylococcus epidermidis; assay: Antibacterial activity against 10^4 CFU methicillin-resistant Staphylococcus epidermidis 09-2 after 18 hrs by CLSI agar dilution method; format: functional; settings: 09-2, 18 h
Streptococcus pneumoniae [8] = assay: Ratio of levofloxacin MIC to compound MIC for Streptococcus pneumoniae 08-4; format: functional; in short: as §1
Pseudomonas aeruginosa [9] = assay: Antibacterial activity against 10^4 CFU Pseudomonas aeruginosa 09-32 after 18 hrs by CLSI agar dilution method; format: functional; settings: 09-32, 18 h
Klebsiella pneumoniae [10] = assay: Antibacterial activity against 10^4 CFU Klebsiella pneumoniae 09-23 after 18 hrs by CLSI agar dilution method; format: functional; settings: 09-23, 18 h
[11] = system: Staphylococcus epidermidis; assay: Antibacterial activity against 10^4 CFU methicillin-sensitive Staphylococcus epidermidis 09-6 after 18 hrs by CLSI agar dilution method; format: functional; settings: 09-6, 18 h
Klebsiella pneumoniae [12] = assay: Antibacterial activity against 10^4 CFU Klebsiella pneumoniae 09-22 after 18 hrs by CLSI agar dilution method; format: functional; settings: 09-22, 18 h
Enterococcus faecalis [13] = assay: Antibacterial activity against 10^4 CFU Enterococcus faecalis 08-12 after 18 hrs by CLSI agar dilution method; format: functional; settings: 08-12, 18 h
Enterococcus faecalis [14] = assay: Ratio of gatifloxacin MIC to compound MIC for Enterococcus faecalis; format: functional; in short: as §1
Enterococcus faecium [15] = assay: Antibacterial activity against 10^4 CFU Enterococcus faecium 06-7 after 18 hrs by CLSI agar dilution method; format: functional; settings: 06-7, 18 h
Escherichia coli [16] = assay: Antibacterial activity against 10^4 CFU Escherichia coli 08-21 after 18 hrs by CLSI agar dilution method; format: functional; settings: 08-21, 18 h
[17] = system: Staphylococcus epidermidis; assay: Ratio of levofloxacin MIC to compound MIC for methicillin-sensitive Staphylococcus epidermidis 09-6; format: functional; in short: as §1
[18] = Cytotoxicity against MDCK cells after 48 hrs by CPE assay; format: cell-based, Canis lupus familiaris; settings: dog
In short: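 MDCK cells kept in Minimum Essential Medium with Earle's salt plus 10% fetal bovine serum at 37 °C, 5% CO₂. […] Medium then replaced by assay medium with or without compound. After 48 h exposure, viability read by CPE assay. CC₅₀ calculated by Reed–Muench analysis.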

Staphylococcus aureus [19] = assay: Antibacterial activity against 10^4 CFU Staphylococcus aureus ATCC 25923 after 18 hrs by CLSI agar dilution method; format: functional; settings: ATCC 25923, 18 h
Pseudomonas aeruginosa [20] = assay: Antibacterial activity against 10^4 CFU Pseudomonas aeruginosa ATCC 27853 after 18 hrs by CLSI agar dilution method; format: functional; settings: ATCC 27853, 18 h
Enterococcus faecalis [21] = assay: Antibacterial activity against 10^4 CFU Enterococcus faecalis 08-10 after 18 hrs by CLSI agar dilution method; format: functional; settings: 08-10, 18 h
Staphylococcus aureus [22] = assay: Antibacterial activity against 10^4 CFU methicillin-resistant Staphylococcus aureus 08-1 after 18 hrs by CLSI agar dilution method; format: functional; settings: 08-1, 18 h

Compound `CO/N=C1\CN(c2c(F)cc3c(=O)c(C(=O)O)cn(C4CC4)c3c2OC)CCC1(C)N` (stereo unspecified) has an MIC (Escherichia coli [1]) greater than 128 µg/mL, a Ratio (Enterococcus faecalis [2]) of 4 and an MIC (Enterococcus faecium [3]) greater than 128 µg/mL. For the same compound, the Ratio (Enterococcus faecalis [4]) was 4, the MIC (Streptococcus pneumoniae [5]) was 0.5 µg/mL (≈ 1.16 µM) and the MIC (Staphylococcus aureus [6]) was 0.25 µg/mL (≈ 0.578 µM). The MIC [7] was 0.25 µg/mL (≈ 0.578 µM), the Ratio (Streptococcus pneumoniae [8]) was 4 and the MIC (Pseudomonas aeruginosa [9]) was 8 µg/mL (≈ 18.5 µM). The MIC (Klebsiella pneumoniae [10]) was greater than 128 µg/mL, the MIC [11] was 0.25 µg/mL (≈ 0.578 µM) and the MIC (Klebsiella pneumoniae [12]) was greater than 128 µg/mL. It also gave an MIC (Enterococcus faecalis [13]) of 1 µg/mL (≈ 2.31 µM), a Ratio (Enterococcus faecalis [14]) of 4 and an MIC (Enterococcus faecium [15]) greater than 128 µg/mL. The MIC (Escherichia coli [16]) was greater than 128 µg/mL, the Ratio [17] was 16 and the CC50 at 48 h [18] was 729 µM. The MIC (Staphylococcus aureus [19]) was 0.125 µg/mL (≈ 0.289 µM), the MIC (Pseudomonas aeruginosa [20]) was 16 µg/mL (≈ 37 µM) and the MIC (Enterococcus faecalis [21]) was 1 µg/mL (≈ 2.31 µM). The MIC (Staphylococcus aureus [22]) was 0.25 µg/mL (≈ 0.578 µM).
Work on `COc1c(N2CCNC(C)C2)c(F)cc2c(=O)c(C(=O)O)cn(C3CC3)c12` (stereo unspecified) [GATIFLOXACIN] yielded an MIC (Escherichia coli [1]) of 4 µg/mL (≈ 10.7 µM), an MIC (Enterococcus faecium [3]) of 2 µg/mL (≈ 5.33 µM) and an MIC (Streptococcus pneumoniae [5]) of 0.25 µg/mL (≈ 0.666 µM). It also gave an MIC (Staphylococcus aureus [6]) of 0.06 µg/mL (≈ 0.16 µM), an MIC [7] of 0.25 µg/mL (≈ 0.666 µM) and an MIC (Pseudomonas aeruginosa [9]) of 16 µg/mL (≈ 42.6 µM). It also gave an MIC (Klebsiella pneumoniae [10]) of 2 µg/mL (≈ 5.33 µM), an MIC [11] of 0.25 µg/mL (≈ 0.666 µM) and an MIC (Klebsiella pneumoniae [12]) of 0.25 µg/mL (≈ 0.666 µM). The MIC (Enterococcus faecalis [13]) was 4 µg/mL (≈ 10.7 µM), the MIC (Enterococcus faecium [15]) was 4 µg/mL (≈ 10.7 µM) and the MIC (Escherichia coli [16]) was 8 µg/mL (≈ 21.3 µM). It also gave a CC50 at 48 h [18] of 396 µM, an MIC (Staphylococcus aureus [19]) of 0.06 µg/mL (≈ 0.16 µM) and an MIC (Pseudomonas aeruginosa [20]) of 1 µg/mL (≈ 2.66 µM). For the same compound, the MIC (Enterococcus faecalis [21]) was 8 µg/mL (≈ 21.3 µM) and the MIC (Staphylococcus aureus [22]) was 0.25 µg/mL (≈ 0.666 µM).
For `CO/N=C1\CN(c2nc3c(cc2F)c(=O)c(C(=O)O)cn3C2CC2)CC1CN` (stereo unspecified) [GEMIFLOXACIN], the MIC (Escherichia coli [1]) was 4 µg/mL (≈ 10.3 µM), the MIC (Enterococcus faecium [3]) was 2 µg/mL (≈ 5.14 µM) and the MIC (Streptococcus pneumoniae [5]) was 0.25 µg/mL (≈ 0.642 µM). For the same compound, the MIC (Staphylococcus aureus [6]) was 0.06 µg/mL (≈ 0.154 µM), the MIC [7] was 0.125 µg/mL (≈ 0.321 µM) and the MIC (Pseudomonas aeruginosa [9]) was 0.25 µg/mL (≈ 0.642 µM). The MIC (Klebsiella pneumoniae [10]) was 8 µg/mL (≈ 20.5 µM), the MIC [11] was 0.25 µg/mL (≈ 0.642 µM) and the MIC (Klebsiella pneumoniae [12]) was 8 µg/mL (≈ 20.5 µM). It also gave an MIC (Enterococcus faecalis [13]) of 16 µg/mL (≈ 41.1 µM), an MIC (Enterococcus faecium [15]) of 16 µg/mL (≈ 41.1 µM) and an MIC (Escherichia coli [16]) of 16 µg/mL (≈ 41.1 µM). It also gave a CC50 at 48 h [18] of 321 µM, an MIC (Staphylococcus aureus [19]) of 0.125 µg/mL (≈ 0.321 µM) and an MIC (Pseudomonas aeruginosa [20]) of 2 µg/mL (≈ 5.14 µM). It also gave an MIC (Enterococcus faecalis [21]) of 16 µg/mL (≈ 41.1 µM) and an MIC (Staphylococcus aureus [22]) of 0.25 µg/mL (≈ 0.642 µM).
